Converted amounts (≈) assume the structure as drawn. The source made the active and inactive calls. The calls are words filed in the database; no cut-off is given here.
What was measured:
[1] = system: Callosobruchus maculatus; test: Inhibition of F1 generation emergence in adult Callosobruchus maculatus grown on compound pre-treated cowpea seeds assessed as reduction in adult emergence at 10 to 500 ppm measured over 2 weeks from start of F1 emergence; assay type: functional, organism-based
Procedure, shortened: (§1)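 Compounds in acetone at 500, 100 and 10 ppm were coated onto cowpea seed by rotary evaporation (5 mL per 25 g) and air-dried 1 h. 5 g of treated seed went in a vial with 5 mated females, 2–3 days old, 5 replicates per treatment. Females were removed at 72 h and eggs counted. F1 emergence was counted from day 25 over two weeks. Means compared by ANOVA with SNK or LSD.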

[2] = system: Callosobruchus maculatus; test: Inhibition of oviposition in adult Callosobruchus maculatus grown on compound pre-treated cowpea seeds assessed as reduction in number of eggs at 10 to 500 ppm measured after 72 hr; assay type: functional, organism-based; procedure, shortened: as §1
[3] = system: Callosobruchus maculatus; test: Insecticidal activity against adult Callosobruchus maculatus assessed reduction mean survival fraction measured 72 hr post dose (reference value: 4.4 +/- 0.31 mean survival fraction); assay type: functional
[4] = system: Callosobruchus maculatus; test: Insecticidal activity against adult Callosobruchus maculatus assessed mean survival fraction ratio at 10 ppm measured 72 hr post dose (reference value: 4.4 +/- 0.31 mean survival fraction); assay type: functional
[5] = system: Callosobruchus maculatus; test: Insecticidal activity against adult Callosobruchus maculatus assessed mean survival fraction ratio at 100 ppm measured 72 hr post dose (reference value: 4.4 +/- 0.31 mean survival fraction); assay type: functional
[6] = system: Callosobruchus maculatus; test: Insecticidal activity against adult Callosobruchus maculatus assessed mean survival fraction ratio at 500 ppm measured 72 hr post dose (reference value: 4.4 +/- 0.31 mean survival fraction); assay type: functional

Structure (SMILES)	inhibition [1]	inhibition [2]	LC50 [3] [µg/mL]	Ratio [4]	Ratio [5]	Ratio [6]
C=C(C)[C@H]1Cc2c(ccc3c2O[C@@H]2COc4cc(OC)c(OC)cc4[C@@H]2C3=O)O1 [ROTENONE]	Active	Active	< 10	1	0.7	0.4
COc1cc2c(cc1OC)[C@]1(O)C(=O)c3ccc4c(c3O[C@@H]1CO2)C1C(O4)C1(C)C (some centres undefined) [SARCOLOBINE]			< 10	2	1.4	0.6
COc1cc2c(cc1OC)[C@@H]1C(=O)c3ccc4c(c3O[C@@H]1CO2)C=CC(C)(C)O4 [DEGUELIN]	Active	Active	< 10	2.6	1.4	0.9
COc1cc2c(cc1OC)[C@]1(O)C(=O)c3ccc4c(c3O[C@@H]1CO2)C=CC(C)(C)O4 [TEPHROSIN]	Active	Active	200 (≈ 487 µM)	2.9	2.3	1.8
COc1cc2c(cc1OC)[C@@H]1C(=O)c3c(O)cc4c(c3O[C@@H]1CO2)C=CC(C)(C)O4 [TOXICAROL]			< 10	2.2	2.2	2.2
COc1cc2c(c3c1C(=O)C[C@@H](c1ccccc1)O3)C=CC(C)(C)O2 [OBOVATIN 5-METHYL ETHER]				3.8	4.2	4.2

Reference: ChEMBL document CHEMBL3045637, “Highly variable insect control efficacy of Tephrosia vogelii chemotypes” (2012)
